Source: PubChem (Sanford-Burnham Center for Chemical Genomics)
In the library only some 2.5% were active in any assay of this set; here they are far more common.
FLuc stim CS – FLuc activators, initial screening, artefact control for FLuc-dependent activation tests, biochemical, ATPlite luminescence; Luciferin 4-monooxygenase (Photinus pyralis), P08659; ATPlite luciferase biochemical, 10 min; 0 = ATP-free wells, 1 = DMSO control; activation factor at 10 µM; 200,000 tested, under 10 active;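 active = luciferase activation factor, scaled between plate controls, of at least 2 with compound at 10 µM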
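Material: Luciferase/luciferin reagent mix; Doses: test compounds dosed from 2 mM stocks in 100% DMSO; Schedule: 10 min incubation after luciferase reagent addition, room temperature; Measured by: luminescence from luciferase reaction; Read-out: luminescence gain marking luciferase activators.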
PMI act – activators of human PMI, primary screen, biochemical, fluorescence intensity, near-Km mannose 6-phosphate; Mannose-6-phosphate isomerase (Homo sapiens), P34949; purified human PMI, coupled resazurin fluorescence, 20 min; active compounds read high; 1 = vehicle control, 0 substrate-free wells; activation factor at 20 µM; actives 0.005% (n = 190,000); AID 1214, 2008;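 active = activation factor of 2 or more at 20 µM, relative to plate controls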
Target sequence (P34949 whole entry, looked up): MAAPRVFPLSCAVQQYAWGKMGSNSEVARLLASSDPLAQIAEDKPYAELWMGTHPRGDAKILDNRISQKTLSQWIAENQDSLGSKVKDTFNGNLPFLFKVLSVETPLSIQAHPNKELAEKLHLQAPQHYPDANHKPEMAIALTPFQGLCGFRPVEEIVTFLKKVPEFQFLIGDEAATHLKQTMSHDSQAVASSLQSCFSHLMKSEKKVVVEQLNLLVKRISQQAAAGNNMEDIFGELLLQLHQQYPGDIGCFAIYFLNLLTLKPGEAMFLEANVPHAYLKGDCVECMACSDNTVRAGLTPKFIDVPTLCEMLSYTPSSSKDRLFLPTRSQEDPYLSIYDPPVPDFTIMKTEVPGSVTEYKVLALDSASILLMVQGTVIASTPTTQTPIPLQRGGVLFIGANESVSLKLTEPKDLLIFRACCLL
PMI act hi M6P – human PMI activators, high substrate, primary screen, biochemical, fluorescence intensity, near-saturating mannose 6-phosphate. Mannose-6-phosphate isomerase (Homo sapiens), P34949. coupled PMI enzyme assay, resazurin fluorescence, 20 min; active compounds read high; 1 = untreated enzyme, 0 = substrate-free blank. activation factor at 20 µM. actives 0.34% (n = 190,000);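 active = activation factor of 2 or more at 20 µM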
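Test system: human PMI in coupled enzyme assay; Input: PMI at 15 ng/mL final; Medium: HEPES buffer, pH 7.4; Schedule: 20 min incubation at room temperature; Technique: resorufin fluorescence at Ex 544/Em 590 nm; Compound: 20 µM single dose; Probe or stimulus: Near-saturating mannose-6-phosphate, 1.0 mM.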
FLuc inhib CS – firefly luciferase enzyme inhibitors, primary screen, artefact control for luciferase-based inhibitor screens, biochemical, luminescence, ATPLite. Luciferin 4-monooxygenase (Photinus pyralis), P08659. 10 min. inhibition, % at 10 µM. actives 1.5% (n = 200,000);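 active = inhibition above about 50% when tested at 10 µM, limit read from the data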
Diaph inh CS – diaphorase inhibitors and chemical oxidizers, primary screen, counter-screen for diaphorase-coupled primary assays, biochemical, uHTS, resorufin fluorescence. actives 0.69% (n = 190,000). inhibition, % at 20 µM. diaphorase resazurin-to-resorufin fluorescence, NADH, 16 min; bacterial (C. kluyveri) enzyme, not human;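 active = primary screen inhibition at 20 µM above a set limit, cut at about 50% in these data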;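 note: plate controls were DMSO with full reaction for no effect and wells lacking NADH for full effect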
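Benchmarks: positive control wells lacking NADH, neutral wells with DMSO only. System: bacterial diaphorase enzyme (C. kluyveri). Input: 0.14 U/mL diaphorase, enzyme working solution. Detection: resorufin fluorescence, excitation 544 nm, emission 590 nm. Times: 16-min room-temperature incubation before reading.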
Diaph act CS – compounds boosting diaphorase resazurin reduction – biochemical, uHTS, resorufin fluorescence, counter-screen for diaphorase-coupled primary assays, primary screen. activation factor at 20 µM. AID 1229, 2008. Diaphorase/resazurin coupled assay, 16 min; active compounds read high; 1 = vehicle wells, 0 = NADH-free wells. actives 0.005% (n = 190,000);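 active = diaphorase activity raised at least twofold by the compound at 20 µM; inactive = activation factor below 2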
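Material: bacterial diaphorase enzyme (C. kluyveri); amount: enzyme 0.07 U/mL final; reagent: NADH substrate 0.114 mM plus resazurin dye 0.1 mM, final; doses: single compound dose of 20 µM, 1% DMSO final; timing: 16 min enzyme reaction, ambient temperature; measured by: fluorescence of resorufin, 544 nm excitation, 590 nm emission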
* = called active by the depositor.

SMILES | FLuc stim CS | PMI act | PMI act hi M6P | FLuc inhib CS | Diaph inh CS | Diaph act CS
Cc1cc(C)cc(C(=O)Nc2nnc(SCC(=O)N3CCCc4ccccc43)s2)c1 | 1 | 0.8 | 0.9 | 1 | 12 | 0.9
COc1cccc(C(=O)NC2=NCCS2)c1 | 0.5 | 1 | 1 | 52* | 7 | 0.9
Cc1ccc(-c2nn(-c3ccccc3)cc2C=O)o1 | 0.4 | 1.2 | 1.1 | 62* | 4 | 1
CCc1cc2c(Sc3nc4ccccc4s3)ncnc2s1 | 1 | 1 | 1 | -1 | 9 | 0.9
Cc1ccc(NC(=O)CCNC(=O)c2ccccc2Cl)cc1S(=O)(=O)N(C)C | 1 | 1.1 | 1.1 | -2 | 5 | 0.9
C=CCn1c(SCC(=O)N2CCCCC2)nnc1-c1ccncc1 | 1 | 1 | 1 | -3 | -7 | 1.1
Cc1nnc(-c2ccccc2)nc1N(C)C | 1 | 1.1 | 1.1 | -4 | -3 | 1
Cc1ccc(C(=O)NC(=S)Nc2cccc3nsnc23)cc1 | 1 | 0.6 | 0.6 | -1 | 59* | 0.4
COc1ccc(OC)c(C2CC(=O)N3CN(c4ccccc4)CSC3=C2C#N)c1 (configuration not stated) | 1 | 1 | 1.4 | -1 | 38 | 0.6
CCc1nc(SCc2ccc(Cl)cc2)n[nH]1 | 1 | 1 | 1 | 1 | 64* | 0.4
COc1ccccc1/C=C(/C(=O)OCC(=O)Nc1cc(C)ccc1C)c1ccccc1 | 1.1 | 0.9 | 1 | -8 | 9 | 0.9
O=c1c(N2CCOCC2)coc2ccccc12 | 1 | 1.8 | 2.8* | -1 | -27 | 1.3
Cc1cc(O)c(C=O)c2c1C(=O)Oc1c(CO)c(O)c3c(c1O2)C(O)OC3=O (configuration not stated) | 1.1 | 0.7 | 0.6 | -9 | 75* | 0.3
COc1ccc(Cl)cc1NC(=S)Nc1cccnc1 | 1 | 0.9 | 0.8 | 0 | 8 | 0.9
COc1cc(/C=C2\SC(=O)N(c3cccc(Cl)c3)C2=O)cc([N+](=O)[O-])c1O | 1 | 1 | 0.9 | 3 | 64* | 0.4
Oc1c(C=Nc2cccc3cccnc23)sc2ccccc12 | 0.2 | 1 | 1 | 82* | 1 | 1
C/C(=N\NC(=O)Cc1csc(N2CCOCC2)n1)c1ccccc1 | 1 | 1.1 | 1.1 | -2 | 0 | 1
Cc1ccc(C(=O)Nc2ccc(O)cc2C(=O)O)cc1 | 0.4 | 0.9 | 0.9 | 59* | 20 | 0.8
O=C(O)c1cccc(Cn2c(Cl)c(/C=N/Nc3ccccc3)sc2=O)c1 | 1 | 1.6 | 2.5* | 1 | 20 | 0.8
CC(=O)NC(Cc1cccc(F)c1)C(=O)NC1CCN(C(=O)c2ccc(C)cc2)CC1 (configuration not stated) | 1.1 | 1 | 0.9 | -9 | 8 | 0.9
CNC(=O)CNC(=O)Nc1ccc(Cl)c(Cl)c1 | 1.1 | 1 | 1 | -5 | 67* | 0.3
CCOC(=O)c1ccc(N/C=C/C(=O)c2ccccc2)cc1 | 0.6 | 1 | 0.9 | 42 | 12 | 0.9
CC1CCN(CCCNC(=O)c2ccc(CSCc3cccc(Cl)c3)o2)CC1 | 1.1 | 1.1 | 1.1 | -6 | 4 | 1
O=C(/C=C/c1ccc(-c2ccc(F)cc2)o1)N1CCCC1 | 0.9 | 1.2 | 1 | 14 | 2 | 1
O=[N+]([O-])c1ccc(/C=N/NS(=O)(=O)c2ccc(Cl)cc2)o1 | 1 | 1.6 | 2.2* | -4 | 11 | 0.9
SMILES | FLuc stim CS | PMI act | PMI act hi M6P | FLuc inhib CS | Diaph inh CS | Diaph act CS
O=C(CSc1ncccc1C(=O)O)c1ccc2ccccc2c1 | 0.6 | 1.2 | 1.3 | 35 | 1 | 1
CN(C)c1ccc(N/C=C/C(=O)c2ccccc2)cc1 | 0.1 | 0.6 | 0.6 | 92* | 28 | 0.7
COC(=O)c1sc2nc(-c3ccccc3)c3c(c2c1N)CCCC3 | 1 | 0.9 | 1 | -3 | 11 | 0.9
CCn1c(C)nc2cc(C(=O)NNC(=S)NC(=O)c3ccc(OC)cc3)ccc21 | 1 | 1 | 1.1 | 2 | 57* | 0.4
S=c1[nH]nc(-c2cccnc2)n1/N=C/c1cccs1 | 1 | 1 | 1 | 0 | 23 | 0.8
O=C1c2sc3nc4n(c(=O)c3c2CCC1Br)CCCCC4 (configuration not stated) | 0.8 | 0.6 | 0.7 | 18 | 62* | 0.4
Cc1ccc(C(=O)/C=C\Nc2ccc(C)c(C)c2)cc1 | 0.7 | 1 | 1 | 29 | 1 | 1
Clc1ccccc1Nc1nnc(-c2ccncc2)s1 | 0.2 | 0.9 | 0.9 | 82* | 11 | 0.9
COc1ccc(/C=N/Nc2nccnc2Cl)c(OC)c1 | 0.5 | 1 | 1 | 52* | 7 | 0.9
O=C1NC(=O)/C(=C\c2ccc(O)cc2O)S1 | 1 | 0.5 | 0.8 | 2 | 82* | 0.2
NC(=O)/C(=C\c1cccnc1)NC(=O)c1ccccc1 | 1.1 | 1.2 | 1.2 | -5 | -22 | 1.2
O=Nc1ccc(NOC(=O)c2ccccc2)cc1 | 0.1 | 0.9 | 0.7 | 90* | 10 | 0.9
CN(c1ccccc1C(=O)Nc1cccc([N+](=O)[O-])c1)S(C)(=O)=O | 1.1 | 1 | 1.1 | -6 | 6 | 0.9
Cc1ccc(S(=O)(=O)N(CC(=O)N=Nc2c(O)[nH]c3ccccc23)c2ccc(C)c(C)c2)cc1 | 1 | 0.9 | 0.9 | -1 | 28 | 0.7
O=C(Nc1ccc(-c2nc3ccccc3o2)cc1)C1CCCO1 (configuration not stated) | 0.2 | 0.9 | 1 | 78* | 17 | 0.8
CC(C)(C)SCCNC(=O)/C=C/c1cccc([N+](=O)[O-])c1 | 1 | 1 | 1 | -1 | 10 | 0.9
Nc1nc(-c2nc3ccccc3[nH]2)cs1 | 0.4 | 0.9 | 0.9 | 63* | 8 | 0.9
COCC(=O)Nc1nnc(-c2ccc(C(C)(C)C)cc2)s1 | 0.4 | 0.9 | 1 | 60* | 0 | 1
O=C(CSc1nc(-c2ccc(F)cc2)nc2c1Cc1ccccc1O2)Nc1cccc(C(=O)O)c1 | 1 | 1 | 1 | 2 | 61* | 0.4
